Bioassay records as filed in PubChem BioAssay.
A selection: hits, their analogues and other compounds. The true share with any hit is near 2.3%.
DNMT1 block – human DNMT1 methyltransferase inhibitors, primary screen, biochemical, molecular beacon, fluorescence, HinP1I cleavage, uHTS | DNA (cytosine-5)-methyltransferase 1 (Homo sapiens), P26358 | inhibition (reported as % activation of signal), % at 10 µM | 360,000 compounds, 0.83% hits | AID 588458, 2011; in the data active means inhibition above about 50%
SUMO1-SIM PPI – modulators of SUMO1 protein-protein interactions, primary screen, biochemical, uHTS | Small ubiquitin-related modifier 1 (Homo sapiens), P63165 | SUMO1 binding to a labelled peptide, TR-FRET, 1 h | inhibition, % at 20 µM | 360,000 compounds, 0.33% hits; in the data active means inhibition above about 37%
LMPTP block – LMPTP phosphatase inhibitors, primary screen, biochemical, fluorescence intensity, uHTS; Low molecular weight phosphotyrosine protein phosphatase (Homo sapiens), P24666; recombinant LMPTP-A, OMFP fluorogenic substrate; inhibition, % at 20 µM; 360,000 compounds, 0.22% hits; AID 651560, 2012;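 active means compounds that cut the enzyme signal by at least half of the control window in the single-dose screen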;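 further: plate controls were DMSO wells with enzyme plus substrate for no effect and substrate without enzyme for full effect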
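Assay system: LMPTP-A enzyme. Input: 0.625 nM LMPTP-A final. Probe or stimulus: 400 µM OMFP. Compound dosing: single 20 µM dose. Schedule: 50 min dark incubation at room temperature. Detection: fluorescence intensity of OMFP turnover product. Read-out: percent inhibition versus substrate-only and uninhibited controls. Benchmarks: no-enzyme low control, uninhibited high control.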
STEP block – STEP phosphatase inhibitors, primary screen, biochemical, fluorescence intensity, uHTS; Tyrosine-protein phosphatase non-receptor type 5 (Homo sapiens), P54829; recombinant STEP, OMFP fluorogenic substrate; inhibition, % at 20 µM; 360,000 compounds, 0.25% hits; AID 588621, 2011;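 active means inhibition at 20 µM, scaled per plate between control wells, above about 37%, limit read from the data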;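 further: 0% = DMSO with enzyme and substrate and 100% = substrate only without enzyme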
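medium = Bis-Tris buffer pH 6.0, 2.5 mM DTT, 0.005% Tween 20 | test system = STEP (striatal-enriched tyrosine phosphatase) enzyme, cell-free | measure = normalized % inhibition | compound dosing = 20 µM, 1% DMSO | also added = 25 µM OMFP | schedule = reaction 20 min, ambient temperature | measured by = fluorescence read at 480 nm ex / 540 nm em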
Rpn11 block – Rpn11 (PSMD14) deubiquitinase inhibitors, primary screen, biochemical, fluorescence polarization, uHTS | 26S proteasome non-ATPase regulatory subunit 14 (Homo sapiens), O00487 | human 26S proteasome, Ub4-pepOG fluorescence polarization; 20S core pre-blocked with epoxomicin | inhibition, % at 20 µM | 360,000 compounds, 0.59% hits;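 active means inhibition at 20 µM, scaled to each plate's controls, above about 33%, limit read from the data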
Scp1 inh – Scp-1 phosphatase inhibitors, primary screen, biochemical, colorimetric, uHTS; Carboxy-terminal domain RNA polymerase II polypeptide A small phosphatase 1 (Homo …; 340,000 compounds, 0.88% hits; inhibition, % at 20 µM; Recombinant Scp1, phosphopeptide, malachite green phosphate absorbance;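 active means inhibition above about 50% at 20 µM, limit read from the data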;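 further: plate controls were DMSO wells with enzyme for no effect and wells lacking enzyme for full effect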
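Material: truncated SCP-1 phosphatase (76-261aa) / Buffer or medium: 50 mM Tris acetate pH 5.5, 0.005% Tween-20, 10 mM MgCl2 / Compound dosing: one concentration, 20 µM, with 1.0% DMSO / Incubation: 45 min room-temperature reaction, 5 min colour, 30 min stabiliser / Detection: colorimetric free-phosphate detection, absorbance 630 nm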
Rpn11 inh conf – Rpn11 (PSMD14) deubiquitinase inhibitors, confirmation, biochemical, fluorescence polarization, single concentration; shares compounds with Rpn11 block; purified human 26S proteasome, Ub4-pepOG fluorescence polarization; proteasome pretreated with epoxomicin; inhibition, % at 20 µM; 1,900 compounds, 29% hits
MMP-2 inh – MMP-2 enzyme inhibition, confirmation, counter-screen for RPN11 inhibitor project, biochemical, fluorescence, single concentration; shares compounds with Rpn11 block; recombinant MMP-2, FRET peptide cleavage fluorescence; inhibition, % at 20 µM; 1,900 compounds, 4% hits;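 further: human MMP-2 activated beforehand with APMA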
Target sequence (P08253 whole entry, looked up): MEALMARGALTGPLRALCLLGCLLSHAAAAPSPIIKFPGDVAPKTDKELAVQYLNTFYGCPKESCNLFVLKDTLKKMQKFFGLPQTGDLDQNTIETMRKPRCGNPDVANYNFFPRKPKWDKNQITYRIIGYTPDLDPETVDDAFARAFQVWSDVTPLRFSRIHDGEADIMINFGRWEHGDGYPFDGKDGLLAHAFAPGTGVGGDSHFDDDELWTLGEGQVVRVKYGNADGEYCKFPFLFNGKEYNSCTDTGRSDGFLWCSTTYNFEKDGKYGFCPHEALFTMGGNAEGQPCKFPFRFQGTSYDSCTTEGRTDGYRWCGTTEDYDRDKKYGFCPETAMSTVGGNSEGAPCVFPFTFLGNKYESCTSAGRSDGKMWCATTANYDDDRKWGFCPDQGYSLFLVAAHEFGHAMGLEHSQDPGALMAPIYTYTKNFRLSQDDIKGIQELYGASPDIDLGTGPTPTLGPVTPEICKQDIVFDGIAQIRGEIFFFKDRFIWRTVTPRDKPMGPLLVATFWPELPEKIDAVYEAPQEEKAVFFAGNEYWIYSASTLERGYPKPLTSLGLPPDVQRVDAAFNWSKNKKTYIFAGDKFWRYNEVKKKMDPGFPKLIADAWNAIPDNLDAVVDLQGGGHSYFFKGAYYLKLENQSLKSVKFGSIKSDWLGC
Thrombin FP – bovine thrombin protease inhibition, confirmation, counter-screen for Rpn11 inhibitor project, biochemical, fluorescence polarization, single concentration | 1,900 compounds, 13% hits | inhibition, % at 20 µM | shares compounds with Rpn11 block | bovine thrombin cleavage of Ub4-pepOG;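 active means mean inhibition at least 40% at 20 µM, or signal 3 deviations below plate average, so some actives read negative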;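 further: plate controls were thrombin with DMSO for no effect and buffer wells lacking thrombin for full effect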
The depositor's hits bear a star; · = no result given. Unless noted, no stated cut-off is given here; in the data, active means inhibition above about 40%; inactive means the rest.

SMILES	DNMT1 block	SUMO1-SIM PPI	LMPTP block	STEP block	Rpn11 block	Scp1 inh	Rpn11 inh conf	MMP-2 inh	Thrombin FP
O=C(CCc1ccccc1)N1CCN(S(=O)(=O)c2cccs2)CC1	1	1	0	0	-1	6	·	·	·
Cc1cc(C=C2C(=O)c3ccccc3C2=O)c(C)n1-c1ccc(C(=O)O)cc1	16	-2	3	7	40*	5	9	-22	12
COc1ccc(C(=O)N/N=C\C(C)=C\c2ccccc2)cc1OC	-5	-14	0	-2	2	7	·	·	·
O=C1C=C(Nc2cccnc2)c2ccccc2C1=O	41	-12	7	10	-3	1	·	·	·
CC(=O)N1CCc2cc(N=NC3=C(O)CCCC3=O)ccc21	-7	-49	8	5	56*	-1	51*	-7	22
Cc1cc2ncn(/N=C/c3ccc([N+](=O)[O-])o3)c2cc1C	-10	-19	-1	1	50*	0	50*	-22	20
O=C(N/N=C/c1sc(N2CCOCC2)nc1-c1ccccc1)c1ccccc1O	-1	0	1	0	58*	-34	12	-34	-8
CCOC(=O)c1c(CC(C)C)csc1/N=C/C1C(=O)CC(C)(C)CC1=O	1	-7	4	3	48*	-2	8	10	-9
CC(C)(CNC(=O)c1ccc(Br)o1)CNC(=O)c1ccc(Br)o1	1	-1	0	-2	-2	-8	·	·	·
COc1ccc(N=Nc2nc(-c3ccccc3)c(-c3ccccc3)[nH]2)cc1	-8	-47	12	4	39*	39	8	13	-6
CCCCCCCCCC[N+](C)(C)CC/C=C1/c2ccccc2Sc2ccc(Cl)cc21	39	-7	8	6	48*	12	38	-2	1
Clc1cccc(Cc2c(-c3ccccc3)nc3c4ccccc4ccn23)c1	-7	-2	5	0	18	·	·	·	·
CCN(CC)CCNC(=O)c1ccc(NC(=O)c2cc(-c3ccco3)nc3ccccc23)cc1	20	-19	5	1	13	15	·	·	·
O=C(NC(=S)Nc1ccccc1O)c1cncc(Br)c1	-5	2	-1	1	48*	-1	39	-25	9
CC(=O)N=c1c(C#N)cc2c(=O)n3ccccc3nc2n1Cc1ccccc1	40	-7	14	7	56*	-5	-22	-37	-18
O=C(c1cc(C2CC2)on1)N1CCCC(N2CCN(c3ccc(F)cc3)CC2)C1 (centres undefined)	3	3	0	-1	-3	-7	·	·	·
CSc1ncccc1C(=O)OCC(=O)NCc1ccc2c(c1)OCO2	1	1	0	-2	4	3	·	·	·
O=C(NC(Cc1ccccc1)C(=O)O)/C(=C/c1ccc([N+](=O)[O-])cc1)NC(=O)c1ccco1 (centres undefined)	1	-17	-1	0	1	-6	·	·	·
COCCCN1C(=O)C(CC(=O)NCCN2CCOCC2)CC(C(=O)N(C(C)C)C(C)C)=C1C (centres undefined)	3	1	0	-1	0	·	·	·	·
Nc1nc(-c2ccccc2)c(-c2ccccc2)n1N	0	-9	-2	-2	56*	-16	13	-31	14
CC1(C)CC(=O)C=C(NNC(=O)c2ccccc2)C1	5	0	-2	-3	-12	-5	·	·	·
CC1CCc2nc(/C(C#N)=C/c3ccncc3)sc2C1 (centres undefined)	-1	-16	-1	0	3	-5	·	·	·
Cc1cccc(CNC(=O)c2ccccc2N)c1	-3	4	-1	-2	198*	-6	-7	-5	-7
CC(=O)OCCc1[nH]c2ccccc2c1C	4	4	-3	3	-2	-1	·	·	·
O=C1NC(=Nc2ccccc2)S/C1=C\C=C\c1ccco1	93*	26	15	2	58*	-2	18	52*	31
SMILES	DNMT1 block	SUMO1-SIM PPI	LMPTP block	STEP block	Rpn11 block	Scp1 inh	Rpn11 inh conf	MMP-2 inh	Thrombin FP
CCN1CCc2c(sc(NC(=O)c3cc4ccccc4cc3OC)c2C(N)=O)C1	-2	-23	2	1	72*	-2	75*	-38	39
Cc1cccc(N=C2NC(=O)/C(=C\c3cccs3)S2)c1	9	-6	4	2	42*	-7	-1	-40	-12
COc1ccc2c(c1)CCC1C2=NN(/C(C)=C/C(C)=O)C1c1cccc(F)c1 (centres undefined)	-3	-7	-2	1	80*	-1	23	8	17
COc1ccccc1NC(=O)CSc1ccc(-c2ccc(-n3cccn3)cc2)nn1	1	-3	3	0	97*	1	117*	-13	3
Cc1cc(C)cc(NC(=O)Cn2nnc(C(=O)NCc3ccc4c(c3)OCO4)c2N)c1	38	6	26	0	157*	-6	101*	14	-9
COc1ccc(/C=C/C(=O)Nc2ccc(OC)cc2[N+](=O)[O-])cc1	0	-4	-1	0	44*	-4	39	-20	14
O=C(C[n+]1ccccc1)Nc1ccc(Cl)c([N+](=O)[O-])c1	1	-26	-2	1	6	-2	·	·	·
